# Assay outcomes: PubChem, Broad Institute
# Hits are enriched below; roughly 1.4% of the tested compounds scored in any of these assays.
# Glyco luc inh: blocks N-linked glycosylation in D54 reporter cells | D54 ERlucT glycosylation luciferase reporter, 24 h; percent of 100 nM tunicamycin response | reporter increase, % at 12.5 µM | actives 0.23% (n = 360,000);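 active = mean luciferase reporter signal, scaled so untreated is 0 and the glycosylation-blocking control 100, at or above a set limit in every replicate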;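 also: luciferase carries N-glycosylation sites so blocking glycosylation raises the light; 0% = median of neutral control wells and 100% = median of 100 nM tunicamycin wells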
# CAL PDZ FP-1: inhibitors of human CAL PDZ peptide binding | Q9HD26 | purified CAL PDZ, TMR-peptide fluorescence polarization, 1 h | inhibition, % at 20 µM | actives 0.02% (n = 330,000) | AID 504414;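 active = highest replicate inhibition of at least 40%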;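 also: plate controls were DMSO neutral control wells for no effect and unlabeled competitor peptide control wells for full effect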
#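 material = purified tagged CAL PDZ domain construct (CerCALP) | compound dosing = 20 µM, one dose | times = 1 h at RT | measured by = fluorescence polarization from S- and P-plane intensities, G-factor corrected | read-out = inhibition from polarization loss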
# CDK5 inh: CDK5/p35 (human) kinase inhibition; Q00535+Q15078; Recombinant CDK5/p35, ADP-Glo luminescence, 60 min; inhibition, % at 10 µM; actives 0.01% (n = 330,000); AID 488839;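 active = highest replicate inhibition of at least 50% and at least 75% of replicates reaching 50%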;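 also: plate controls were DMSO neutral control for no effect and GW8510 at 10 µM for full effect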
# Target sequence (Q00535 whole entry, looked up): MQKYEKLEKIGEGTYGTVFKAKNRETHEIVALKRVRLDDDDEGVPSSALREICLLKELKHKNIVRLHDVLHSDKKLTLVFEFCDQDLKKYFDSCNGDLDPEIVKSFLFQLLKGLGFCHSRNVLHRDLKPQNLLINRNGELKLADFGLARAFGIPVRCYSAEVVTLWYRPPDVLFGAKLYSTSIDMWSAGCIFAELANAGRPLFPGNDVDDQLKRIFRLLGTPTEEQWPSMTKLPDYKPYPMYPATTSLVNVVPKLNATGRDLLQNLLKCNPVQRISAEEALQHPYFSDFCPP
# Target sequence (Q15078 whole entry, looked up): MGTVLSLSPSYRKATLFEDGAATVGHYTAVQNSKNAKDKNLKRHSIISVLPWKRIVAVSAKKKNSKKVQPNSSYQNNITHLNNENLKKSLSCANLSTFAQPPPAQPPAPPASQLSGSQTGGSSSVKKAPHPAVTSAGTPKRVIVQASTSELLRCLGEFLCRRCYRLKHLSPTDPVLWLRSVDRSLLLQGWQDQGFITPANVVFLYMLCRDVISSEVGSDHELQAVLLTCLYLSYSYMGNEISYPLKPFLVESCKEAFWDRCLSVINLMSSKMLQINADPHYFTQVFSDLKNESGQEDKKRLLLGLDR
# CAL PDZ FP-2: blocks peptide binding to the human CAL PDZ domain. purified CAL PDZ, TMR-peptide fluorescence polarization, 1 h. inhibition, % at 24.9 µM. actives 0.92% (n = 300,000). AID 602252;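 active = mean inhibition of at least 30% with at least half of replicates also reaching 30%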;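 also: 0% = DMSO neutral control and 100% = excess unlabeled competitor peptide PRC23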
# PvdQ acylase: blocks Pseudomonas aeruginosa PvdQ acylase activity; purified PvdQ acylase, fluorescence plate reader; inhibition, % at 10 µM; actives 0.063% (n = 340,000); AID 488965; in the data active = inhibition above about 30%, passing the limit was not always enough;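 also: 0% = vehicle neutral wells and 100% = reference inhibitor wells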
# Vif inh: inhibitors of HIV Vif | inhibition, % at 7.49 µM | actives 0.35% (n = 340,000) | HEK293T cells, Vif self-association by quenched fluorescence, imaging, 24 h; in the data active = inhibition above about 50%, passing the limit was not always enough
# * hit, by the source's call; . = no result given; + = active, no number.
SMILES,Glyco luc inh,CAL PDZ FP-1,CDK5 inh,CAL PDZ FP-2,PvdQ acylase,Vif inh
Oc1ccc(NCc2ccccc2OCc2ccccc2)cc1,51.8*,-0.9,0.7,-5.1,-9.9,7.4
CCOC(=O)CN1C(=O)c2ccccc2C1=O,1.4,0.7,0.9,50.7*,-11.2,12.6
CCCCCOc1ccc(C(=O)Nc2ccc(N3CCOCC3)cc2N2CCOCC2)cc1,-3.2,-1.1,-0.8,44.6*,-10.7,.
Cc1cccc(C(=O)Nc2nnc(S(=O)(=O)N3CCC(C)CC3)s2)c1,-1.5,0.1,2.1,4.9,3.0,-8.5
c1cncc(-c2nnc(-c3ccco3)o2)c1,-0.9,-2.3,-1.4,-3.1,-5.7,7.1
NC(c1csc(Nc2ccc(C(=O)c3ccccc3)cc2)n1)c1ccccc1Cl (stereo unspecified),-5.0,.,.,.,.,-7.9
CCC(C)(C)NC(=O)C1CCN(c2nc(OC)nc(OC)n2)CC1,-2.0,0.8,0.5,34.2*,-9.6,.
Cc1ccc2cc(CN(CC3CCCO3)C(=O)NC3CCCCC3)c(=O)[nH]c2c1C (stereo unspecified),-0.9,-0.6,0.1,-1.1,-2.2,-13.1
O=C(NCC(c1cccs1)N1CCOCC1)c1ccc(OCc2ccccc2)cc1 (stereo unspecified),-1.1,-1.2,-0.2,.,5.3,-1.2
COc1ccc(NS(=O)(=O)c2cc(NC(=O)[C@@H](NC(=O)c3ccccc3)C(C)C)ccc2C)cc1,5.2,-2.7,-2.8,-0.6,-10.3,1.1
Cc1ccc(CNC(=O)CCc2cn(C)c3ccccc23)cc1,-0.9,0.3,-0.4,.,-5.6,.
O=C(CNC(=O)N1CC(=O)Nc2ccccc21)NCCc1ccc(Cl)cc1,9.7,-2.1,0.6,-5.1,-16.4,-20.0
O=C(COC(=O)C1=COCCO1)Nc1ccc(Br)cc1Br,-2.6,-0.3,1.5,43.0*,-8.6,5.7
Cc1cc(C)c(NC(N)=S)c(C)c1,0.1,-0.7,0.2,-2.3,-5.2,-4.4
COc1ccc(C(CNC(=O)C2COc3ccccc3O2)N2CCCC2)cc1 (stereo unspecified),-0.9,0.5,0.4,67.6*,-17.8,0.3
CCN(CC)CCNc1nc2cc(OC)c(OC)cc2c2nc(-c3ccccc3)nn12,71.1*,.,1.1,-6.9,5.6,-33.6
Nc1nsc2ccccc12,-6.6,-2.2,-0.3,-1.8,-11.0,-0.4
COc1ccccc1N=CC1=C(O)CC(c2ccccc2)CC1=O (stereo unspecified),27.6*,-1.9,1.7,-1.8,7.7,-0.8
O=C(NCC1CCCO1)c1cc([N+](=O)[O-])ccc1N1CCC(Cc2ccccc2)CC1 (stereo unspecified),5.6,-2.2,-3.6,-0.4,-4.6,18.0
O=C1N/C(=C/c2ccc(N3CCCC3)cc2)C(=O)N1c1ccccc1,-1.1,0.9,-3.4,-1.0,-9.5,5.5
CCN(CC)c1ccc(NC(=O)C2CC(=O)N(Cc3ccccc3)C2)cc1 (stereo unspecified),6.4,-0.8,0.8,100.8*,-5.8,-2.4
O=C1c2cccc3cccc(c23)C(=O)N1Cc1ccccn1,1.6,.,.,.,.,-6.6
COc1cccc(N2CCN(CC(=O)NCc3ccccc3)CC2)c1,1.5,0.0,0.5,50.4*,-20.3,-2.7
CC1(C2(O)CCCCC2)NCCc2ccccc21 (stereo unspecified),-2.7,0.2,-0.8,6.6,-6.7,-10.7
CC(C)n1c(/C=C/[C@H](O)C[C@H](O)CC(=O)O)c(-c2ccc(F)cc2)c2ccccc21,103.5*,0.2,-1.9,-3.8,-5.5,-3.0
SMILES,Glyco luc inh,CAL PDZ FP-1,CDK5 inh,CAL PDZ FP-2,PvdQ acylase,Vif inh
COc1ccc(C2=NOC(C)(c3nnc(-c4ccncc4)o3)C2)cc1 (stereo unspecified),1.9,0.3,-0.3,-3.1,-8.3,-0.8
O=C(/C=C/c1ccco1)N1CCC(Cc2ccccc2)CC1,2.2,-0.2,1.0,-2.6,9.9,64.9*
CCCCc1ccc(NC(=S)N2CCCC2)cc1,2.3,-2.8,-2.9,-3.3,-8.0,-4.3
COc1cccc(OC)c1C(=O)NCCOc1cc(C)cc(C)c1,-0.4,0.4,0.2,-4.6,-20.8,-3.0
O=C(CSc1nc2ccccc2c(=O)n1-c1ccccc1Cl)NC1CCS(=O)(=O)C1 (stereo unspecified),0.3,-0.9,-0.1,14.5,-4.7,-3.7
Cc1ccc(N2CCN(C(=O)CN3C(=O)c4ccccc4C3=O)CC2)cc1,0.4,-1.7,-0.5,0.1,-3.5,2.3
CCC(C)C(NC(=O)OC(C)(C)C)C(=O)NC(C(=O)NC(C)C(N)=O)C(C)C (stereo unspecified),0.9,-0.6,-1.0,.,-4.8,2.6
N#CC1=C(N)Oc2n[nH]c(-c3ccccc3)c2C1c1cccnc1 (stereo unspecified),-0.8,0.2,1.8,-4.6,-1.2,.
Cc1ccc(C(=O)NCC(c2ccc(F)cc2)N2CCOCC2)cc1 (stereo unspecified),1.0,-1.9,-2.9,-1.8,-5.0,7.9
CCN(C(=O)CSc1nnc(Nc2cccc(C)c2C)s1)C1CCS(=O)(=O)C1 (stereo unspecified),2.2,-0.2,0.7,-3.5,10.5,55.6*
Cc1ccc(S(=O)(=O)NN2C(=O)/C(=C/c3cccc(F)c3)SC2=S)cc1,3.0,-5.7,-0.3,33.1*,-1.9,-2.4
CCC1(c2ccc(F)cc2)NC(=O)N(CC(=O)c2cc(C)n(C3CC3)c2C)C1=O (stereo unspecified),-2.3,-2.7,0.5,-3.9,-8.3,.
CCn1c(SCC(=O)N2CCCC(C)C2)nc2c1c(=O)n(C)c(=O)n2C (stereo unspecified),0.2,-0.8,1.2,+,-5.6,7.8
CN1CCc2cc3c(c4c2[C@H]1[C@H](O)c1ccccc1-4)OCO3,33.5*,0.6,0.3,-4.9,-7.9,-4.5
CC(=O)Nc1cnc(-c2ccc3c(c2)OCO3)cn1,-1.3,.,.,.,.,2.9
Cc1ccccc1NC(=O)C(=O)NNC(=O)COc1ccc2ccccc2c1,5.1,-1.0,2.3,38.8*,-13.5,21.9
CCN(CC)CCNC(=O)c1cn(CC)c2cc(N3CCN(C)CC3)c(F)cc2c1=O,-3.2,-1.2,1.1,-0.2,8.0,4.6
Cc1cccc(NC(=O)CSCC(=O)Nc2ccc(N3CCOCC3)cc2N2CCOCC2)c1,1.9,0.0,1.5,89.1*,-11.4,0.8
COc1cc(C2c3cc4c(cc3OC(NCCc3ccccc3)C2C)OCO4)cc(OC)c1OC (stereo unspecified),15.7,1.1,0.0,-4.2,7.3,17.9
Cc1ccccc1NC(=O)COC(=O)C1=COCCO1,3.7,1.7,0.2,-3.0,-5.7,15.1
CCCn1c(=O)c2[nH]c(-c3ccc(OCC(=O)Nc4ccc(C#N)cc4)cc3)nc2n(CCC)c1=O,1.8,-1.1,-0.6,0.6,2.4,93.8*
CN1C(=O)/C(=C/c2ccc(OC(=O)c3ccco3)cc2)SC1=S,0.3,-0.1,3.1,+,-19.1,1.8
Cc1ccc(NC(=O)c2ccc(NCc3ccco3)c([N+](=O)[O-])c2)cc1Cl,-5.0,-0.5,-2.3,-9.8,-6.9,82.2*
